Most compounds without a hit are left out; they make up all but 3.2% or so of the library.
PfHsp90 yeast 2: reduces growth (ATP signal) of yeast expressing P. falciparum Hsp90; S. cerevisiae expressing PfHsp90, BacTiter-Glo ATP, 48 h; yeast lacking PDR1 and PDR3 efflux regulators; inhibition, % at 9.4 µM; 310,000 compounds, 0.32% hits;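 active means every replicate shows inhibition above about 80%, whatever the replicate mean, limit read from the data; inconclusive means mean inhibition reaches the set limit but some replicate falls short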;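 further: 0% = DMSO neutral controls and 100% = 20 µM radicicol positive controls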
DENV2 CPE rescue: DENV2-induced cell death inhibition; AID 651640; CPE inhibition, % at 9.99 µM; 350,000 compounds, 1.7% hits; DENV2-infected cells, cytopathic effect rescue, plate reader; in the data active means CPE inhibition above about 20%, passing the limit was not always enough; inconclusive means no clear call, values can overlap the other calls; tested in BHK-21 cells;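 further: 0% = median of neutral control wells and 100% = median of positive control wells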
Cneo AK release: Cryptococcus neoformans lysis via adenylate kinase release | C. neoformans lysis, adenylate kinase release luminescence, 4 h; normalised: neutral wells 0, clomiphene wells 100 | lysis activity, % at 15 µM | 360,000 compounds, 0.2% hits | AID 651654;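 active means mean lysis activity across replicates of at least 80%, whatever share of replicates individually reach that level; inactive means mean lysis activity below 80%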
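Signal: Adenylate kinase release luminescence | Assay system: Log-phase Cryptococcus neoformans yeast cells | Input: Cells at 5 × 10^6 per mL | Buffer or medium: Fresh YPD growth medium | Compound: Single dose | Schedule: Static 4 h at 37 °C with compound, 1 h detection | Controls: Clomiphene | Read-out: Luminescence rise reflecting yeast cell lysis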
S100A4 MyoIIA: blocks human S100A4 binding to myosin IIA peptide. P26447. S100A4/TAMRA-MyoIIA peptide fluorescence polarization. inhibition, % at 10.7 µM. 360,000 compounds, 0.14% hits. AID 652163;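 active means mean inhibition of at least 70% across replicates, with every replicate also reaching that level; inconclusive means mean inhibition reaches 70% but some replicates fall short; inactive means mean inhibition below 70%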
Target sequence (P26447 whole entry, looked up): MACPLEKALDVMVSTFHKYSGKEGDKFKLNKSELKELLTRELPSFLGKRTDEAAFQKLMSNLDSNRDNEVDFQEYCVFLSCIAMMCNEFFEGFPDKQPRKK
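Material: human S100A4 monomer with TAMRA-labelled myosin IIA peptide; buffer or medium: HEPES pH 7.2 with CaCl2, KCl, NaCl, DTT, Triton; compound dosing: one concentration per compound; schedule: 5 min incubation before reading; benchmarks: neutral control DMSO, positive control TFP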
rRNA inh HTS: inhibits bacterial ribosomal RNA function over humanized ribosomes | 350,000 compounds, 1.6% hits | GFP signal change (wild-type ribosome), % (test concentration not listed) | E. coli WT GFP vs humanized-ribosome RFP mutants, fluorescence, 24 h; hits give low values; DMSO median 0, no signal -100;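 active means significant combined selectivity score with lowered wild-type GFP, culture density cut under 30%, mutant RFP and density less affected; inactive means any of these conditions unmet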
MLL AF4-AF9 inh: blocks AF4 peptide binding to human AF9; AlphaScreen, biotin-AF4 peptide binding to FLAG-AF9; inhibition, % at 10 µM; 350,000 compounds, 0.47% hits; AID 651704;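 active means every replicate reaching a set inhibition limit, whatever the replicate mean, cut at about 25% in these data; inconclusive means mean inhibition reaches that limit but some replicates miss it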;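 further: 0% = plate neutral control median and 100% = total signal loss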
Target sequence (P42568 whole entry, looked up): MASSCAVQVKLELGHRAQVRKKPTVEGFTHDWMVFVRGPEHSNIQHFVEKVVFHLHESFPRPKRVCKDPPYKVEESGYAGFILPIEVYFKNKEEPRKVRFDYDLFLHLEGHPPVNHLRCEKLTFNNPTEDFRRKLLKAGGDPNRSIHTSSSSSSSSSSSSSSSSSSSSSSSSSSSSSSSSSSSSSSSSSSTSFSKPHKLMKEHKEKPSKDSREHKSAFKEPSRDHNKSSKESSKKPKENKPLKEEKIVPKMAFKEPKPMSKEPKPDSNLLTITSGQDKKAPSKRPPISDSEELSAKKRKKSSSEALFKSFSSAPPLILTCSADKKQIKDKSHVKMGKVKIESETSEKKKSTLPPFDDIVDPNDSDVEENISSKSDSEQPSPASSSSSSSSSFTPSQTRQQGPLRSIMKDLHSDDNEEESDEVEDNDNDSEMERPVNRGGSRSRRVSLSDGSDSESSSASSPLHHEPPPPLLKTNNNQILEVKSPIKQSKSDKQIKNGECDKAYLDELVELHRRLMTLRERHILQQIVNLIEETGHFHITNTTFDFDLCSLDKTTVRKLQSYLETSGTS
HepG2 tox: kills or reduces viability of HepG2 cells. activity change, negative = cytotoxicity, unspecified at 26 µM. ATP luminescence, 72 h. 30 tested, under 10 active. AID 743480. shares compounds with rRNA inh HTS;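 active means compounds whose fitted half-maximal signal-loss concentration is at most twice their highest valid dose; inconclusive means flat curve with 30 to 70% signal loss, or poor fit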
AID977621: wild-type E. coli growth inhibition versus H69 humanized strain – H69 mutant RFP, wild-type GFP, cherry-pick, dose response. activity change, negative = inhibition at 50 µM. shares compounds with rRNA inh HTS. fluorescence, 24 h. 1,900 tested, under 10 active;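 active means Wild-type ribosome reporter drop at least double the humanized mutant ribosome reporter drop, growth loss under a set limit; inconclusive means no clear call, values can overlap the other calls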;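 further: wild-type GFP and H69 mutant RFP strains grown together 50/50 in each well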
AID977628: growth of wild-type and h24-humanized E. coli strains – h24 mutant RFP vs wild-type GFP, cherry-pick, dose response | shares compounds with rRNA inh HTS | E. coli WT GFP strain growth, fluorescence, 24 h | activity change, negative = inhibition at 50 µM | 1,900 tested, under 10 active | AID 977628;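 active means compound lowering the normal-ribosome reporter at least twice as much as the humanized-ribosome reporter, growth loss under a set limit; inconclusive means no clear call, values can overlap the other calls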;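 further: wild-type GFP and h24 humanized RFP strains co-cultured 1 to 1 per well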
* = called active by the depositor; ? = inconclusive; . = not tested or not shown.

SMILES	PfHsp90 yeast 2	DENV2 CPE rescue	Cneo AK release	S100A4 MyoIIA	rRNA inh HTS	MLL AF4-AF9 inh	AID977628	others
O=C(C[C@@H]1CC[C@@H](NC(=O)Nc2ccc(F)cc2)[C@H](CO)O1)NCc1cccc(F)c1	.	-2.5	-4.4	5.4	1.6	-2.1	.
Cc1noc(C)c1NC(=O)Nc1ccc2c(c1)C(=O)N([C@H](C)CO)C[C@@H](C)[C@H](CN(C)C(=O)Nc1ccc3c(c1)OCO3)OCCCC[C@@H](C)O2	.	5.5	7.9	-9.0	-2.0	7.0	?	AID977621=-8.35
O=C(c1ccccc1)N(c1ccccc1)c1nccc2ccccc12	9.8	-3.3	1.5	7.4	-28.0*	-0.3	.	AID977621=-5.51
Cc1ccc(S(=O)(=O)Nc2ccc3c(c2)CC(=O)N([C@@H](C)CO)C[C@@H](C)[C@H](CN(C)S(=O)(=O)c2cn(C)cn2)O3)cc1	.	8.2	0.8	-38.7	1.6	-1.0	.
COc1cccc(NC(=O)C(c2ccccc2)N2CCN(c3ccccn3)CC2)c1 (stereo not drawn)	-16.4	.	.	-2.9	-19.1*	-1.1	-13.8	AID977621=-5.86
C[C@H]1CN([C@@H](C)CO)C(=O)c2cc(-c3ccccc3F)cnc2O[C@H]1CN(C)Cc1cccc(C(=O)O)c1	.	17.2	2.7	-1.3	5.0	-13.6	.
Cc1ccc(S(=O)(=O)N(C)C[C@H]2OCCCC[C@H](C)Oc3ccc(NC(=O)CCCN(C)C)cc3C(=O)N([C@@H](C)CO)C[C@H]2C)cc1	.	-6.0	-1.4	8.2	-1.9	4.2	.
C[C@@H]1CN([C@@H](C)CO)C(=O)c2cc(C3=CCCCC3)cnc2O[C@H]1CN(C)C(=O)c1ccccc1	.	-16.9	4.6	1.6	-2.3	-1.0	.
C[C@@H]1CN([C@H](C)CO)C(=O)c2ccccc2-c2ccccc2CO[C@@H]1CN(C)S(=O)(=O)c1ccc(C#N)cc1	.	-5.7	-0.4	6.1	-1.8	-3.0	.
CO[C@@H]1CN(C)C(=O)c2cc(NC(=O)c3ccccc3)ccc2OC[C@H](C)NC[C@H]1C	.	13.9	0.4	2.7	1.9	-5.2	.
CCCC#Cc1cnc2c(c1)C(=O)N([C@H](C)CO)C[C@H](C)[C@H](CN(C)C(=O)c1ccc3c(c1)OCO3)O2	.	-3.0	.	6.0	-1.4	-1.8	.
O=[N+]([O-])c1ccccc1CN1CCN(S(=O)(=O)c2ccccc2)CC1	-5.0	7.2	.	-5.0	-24.8*	2.4	?	AID977621=?
COc1ccc(S(=O)(=O)Nc2ccc3c(c2)CC(=O)N([C@@H](C)CO)C[C@@H](C)[C@@H](CN(C)C(=O)NC(C)C)O3)cc1	.	7.0	-3.4	3.2	7.5	-0.5	.
Cc1ccc(CNC(=O)CN2C(=O)NC(C)(c3ccc(Cl)cc3)C2=O)cc1 (stereo not drawn)	-11.5	-1.2	-0.1	5.4	8.2	-2.6	.
CC1CCCN(C(=O)C(C)Nc2cc(Cl)ccc2N2CCOCC2)C1 (stereo not drawn)	.	5.3	.	-47.5	-29.1*	21.0	.	AID977621=?
Cc1cccc(N2CCN(C(=O)CN3CCOc4ccccc43)CC2C)c1 (stereo not drawn)	.	-15.1	-2.1	4.0	-3.9	10.4	.
COc1cccc(CNC(=O)C[C@H]2CC[C@@H]3[C@H](COc4ccc(NC(C)=O)cc4C(=O)N3C)O2)c1	.	1.3	-0.8	.	1.5	.	.
O=C(O)CC(CC(=O)Nc1ccc(Oc2ccccc2)cc1)c1ccccc1 (stereo not drawn)	27.8	-7.7	.	3.1	-26.9*	-3.5	-22.5	AID977621=-18.8
CSc1ccc(CN(C)C(=O)C(c2ccccc2)c2ccccc2)cc1	7.6	-3.6	-3.5	-4.0	-20.6*	-1.0	?	AID977621=-10.7
Cc1noc(C)c1NC(=O)Nc1ccc2c(c1)C(=O)N([C@H](C)CO)C[C@@H](C)[C@H](CN(C)Cc1ccc3c(c1)OCO3)O2	.	.	-0.2	-6.9	-0.3	-1.3	.
O=C(c1ccccc1)N1CCN(c2ccc([N+](=O)[O-])c(NCC3CCCO3)c2)CC1 (stereo not drawn)	8.8	4.9	0.6	0.4	-31.8*	5.8	-4.15	AID977621=-6.86
O=C(CSCc1ccc(Br)cc1)NCc1ccccn1	.	-2.7	1.6	-0.1	-19.4*	-2.3	0.689	AID977621=1.89
Cc1ccccc1COc1ccc(-c2nn[nH]n2)cc1	-3.5	6.4	-0.5	-2.8	-25.4*	-13.0	.	AID977621=?
C[C@@H]1CN([C@@H](C)CO)C(=O)c2cc(NC(=O)Cn3cnnn3)ccc2O[C@@H]1CN(C)Cc1ccncc1	.	3.6	-0.9	1.5	3.7	-1.3	.
CC(C)NC(=O)N(C)C[C@@H]1Oc2ccccc2C(=O)N(C)C[C@H]1C	.	.	.	.	0.4	.	.
SMILES	PfHsp90 yeast 2	DENV2 CPE rescue	Cneo AK release	S100A4 MyoIIA	rRNA inh HTS	MLL AF4-AF9 inh	AID977628	others
CN1CCN(C(=O)C[C@H]2CC[C@H]3[C@@H](COC[C@@H](O)CN3C(=O)Nc3ccc(Cl)cc3)O2)CC1	.	-11.1	-0.7	8.6	-19.0*	-4.4	?
CCN(CC)CCn1c2ccccc2c2nc3ccc([N+](=O)[O-])cc3cc21	9.0	-16.7	1.9	-0.9	-24.9*	2.7	.	HepG2 tox=3.03
CC(O)CNCCCOc1ccccc1OCc1ccccc1 (stereo not drawn)	.	-3.0	.	-1.4	7.2	0.7	.
COCC(=O)N1CC2(CCN(C(=O)NC(C)C)CC2)c2c(n(C)c3cc(OC)ccc23)[C@@H]1CO	.	3.0	.	18.7	1.4	-1.4	.
Cc1noc(C)c1NC(=O)Nc1ccc2c(c1)C(=O)N([C@H](C)CO)C[C@H](C)[C@@H](CN(C)C(=O)Nc1ccc3c(c1)OCO3)OCCCC[C@H](C)O2	.	-5.5	-2.5	1.9	-2.8	3.0	?	AID977621=-7.71
CN1CCN(C(=O)C[C@H]2CC[C@H]3[C@@H](COC[C@H](O)CN3C(=O)Nc3ccc(Cl)cc3)O2)CC1	.	-6.2	-1.0	-6.9	-25.0*	-1.3	?
O=[N+]([O-])c1ccc(/C=C/c2ccc3cccc([N+](=O)[O-])c3n2)cc1	27.1	?	.	1.7	-17.9*	7.1	1.19	AID977621=-5.08
CC1(CCC(=O)N2CCCC(N3CCN(c4ccc(F)cc4)CC3)C2)CC1 (stereo not drawn)	1.2	-6.6	13.8	-5.6	-24.7*	2.4	?	AID977621=-3.08
O=C(C[C@H]1CC[C@H]2[C@@H](COC[C@@H](O)CN2C(=O)Nc2ccc(Cl)cc2)O1)N1CCCCC1	.	2.3	87.4*	-1.6	-17.6*	-11.2	?
Cc1noc(C)c1NC(=O)N(C)C[C@@H]1OCCCC[C@@H](C)Oc2ccc(NS(=O)(=O)c3ccc(Cl)cc3)cc2C(=O)N([C@@H](C)CO)C[C@H]1C	.	3.4	0.0	-1.6	0.8	-17.1	.

Bioassay records from PubChem.
